This is one part of a sample in which hits are shown more often than they occur.
Lmaj promast: inhibitors of Leishmania major promastigote growth | hit rate 9% among 200,000 | AID 1063 | inhibition, % at 10 µM | Leishmania major promastigotes, resazurin fluorescence viability; in the data active = inhibition above about 50%;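 note: promastigotes grown with compound for 44 hours at 28 °C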
HSF1 inhib: HSF1 inhibition; NIH3T3-HGL HSE-luciferase, MG132-induced, luminescence 8 h; active compounds read low; activity change, negative = inhibition, % at 7.5 µM (by protocol); hit rate 0.77% among 300,000; AID 2098;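 active = more than half of replicate wells show activity change below -50%, luminescence cut by over half; inconclusive = some wells, but at most half, below -50%; inactive = no replicate well below -50%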;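 note: luciferase reports HSF-1 transcriptional activity via heat shock element; 0% = median of DMSO wells and -100% = zero luminescence signal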
Hsp70 activator: transcriptional activators of Hsp70; HeLa Hsp70 promoter luciferase reporter, luminescence; scaled: vehicle 0, proteasome-inhibitor control 100%; activation, % at 10 µM; hit rate 0.04% among 200,000;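 active = activation above the mean across all tested compounds plus 3 SD, cutoff set per campaign, cut at about 5.5% in these data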;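 note: 100% = MG132 at 30 µM as the positive control and 0% = DMSO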
T cruzi inh: blocks replication of Trypanosoma cruzi; T. cruzi beta-gal in NIH3T3, luminescence, 90 h; inhibition, % (no concentration beside the values); hit rate 1.4% among 300,000; AID 1885;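 active = mean inhibition across valid replicates above about 55%, limit read from the data; inconclusive = mean below that limit but half or more replicates reach it; inactive = mean below it, under half of replicates reach it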;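 note: signal also drops with host cell toxicity which is not excluded here; 0% = plate median of DMSO wells and 100% = zero luminescence signal; higher percent means less beta-gal luminescence so fewer parasites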
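Read-out: Parasite load inhibition, % | Test system: Mouse NIH/3T3 fibroblasts infected with β-gal-expressing T. cruzi Tulahuen C4 | Amount: 5,000 cells/well | Medium: DMEM, 2% fetal bovine serum | Signal: GalScreen β-gal luminescence, detergent lysis, 60 min | Timing: 3 h attach, ≥90 h co-culture | Also added: Tulahuen C4 trypomastigotes, 5000/well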
HSF-1 act: increases HSF-1 driven luciferase reporter signal; NIH3T3-HGL HSF-1 luciferase reporter, MG132, 8 h; 100% = twice DMSO control signal; activation, % at 9 µM; hit rate 1.7% among 300,000;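 active = mean replicate activation of at least 50% with a set share of replicates each reaching 50%; inconclusive = only one of those two conditions met; inactive = mean below 50% and too few replicates reaching it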;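 note: 0% = median of the neutral control wells and 100% = twice that signal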
Starred values were filed as active, the others as inactive; ? = inconclusive; . = no result given.

SMILES | Lmaj promast | HSF1 inhib | Hsp70 activator | T cruzi inh | HSF-1 act
COc1ccc(-c2ccccc2)cc1NCc1ccc(OC)c(OC)c1 | 99* | 10 | 0 | 11 | 13
Cc1c(Br)c(C(F)(F)F)nn1CC(=O)NCc1ccccc1 | -6 | -1 | 0 | -13 | -2
CCOc1ccc(OCCSc2nc3ccccc3o2)cc1 | 0 | 3 | 0 | -2 | -4
O=C(NC(Nc1cc(C(F)(F)F)ccc1Cl)C(=O)c1ccccc1)c1ccccc1 (stereo not given) | 4 | 3 | 0 | 58* | 4
CCOC(=O)C1=C(COC(=O)/C=C/c2ccc(SC)cc2)NC(=O)NC1C (stereo not given) | . | 4 | . | -7 | 1
CCOc1cc(/C=N/N=C(/N)c2nonc2N)cc(Br)c1OCc1ccc(Cl)cc1 | 10 | -11 | 0 | 29 | 4
CC(=O)N1CCN(C(=O)C2(NC(=O)Nc3cccc(F)c3)CCCCC2)CC1 | . | 20 | . | 3 | 40
COc1cc(Nc2ccccc2Cl)c([N+](=O)[O-])nc1[N+](=O)[O-] | 83* | -5 | 0 | ? | -5
O=C(NC1CCN(Cc2ccccc2)CC1)C(NS(=O)(=O)c1cccc2nsnc12)c1ccccc1 (stereo not given) | 51* | -6 | 0 | 21 | -8
O/N=C/c1cc(Cl)ccc1OCc1cccc2ccccc12 | 3 | 7 | 0 | 18 | 18
Cn1c(C(=O)NCCN2CCCCCC2)cc2c(=O)n(C)c3ccccc3c21 | 70* | -5 | 0 | 11 | 1
CCCCCC(=O)Nc1nc(C)c(-c2csc(Nc3ccccc3OCC)n2)s1 | 52* | -1 | 0 | -5 | 2
COc1ccc2oc(=Nc3ccc(C(=O)O)cc3)c(C(=O)NCc3ccco3)cc2c1 | 0 | -4 | 0 | 18 | 24
Cc1ccc(C)c(OCCn2c(=O)c3c(ncn3C3CCCC3)n(Cc3ccccc3)c2=O)c1 | 96* | 5 | 0 | 37 | 14
Cc1cc(C)c2c(c1)N[C@H](c1cccs1)[C@@H]1CCO[C@H]21 | . | 5 | . | 8 | 2
O=C(N/N=C/c1ccc([N+](=O)[O-])o1)C(O)c1ccccc1 (stereo not given) | . | 19 | . | 76* | 13
Cc1ccc(C(=O)Nc2ccc(C(=O)N/N=C/c3c[nH]c4ccccc34)cc2)cc1 | 73* | 8 | 0 | -31 | 28
CCn1c(SCC(=O)Nc2cccc(NC(C)=O)c2)nnc1-c1ccco1 | . | 1 | . | -9 | 8
CCCCCCC(=O)Nc1nc(C)c(-c2csc(Nc3cc(Cl)ccc3C)n2)s1 | 5 | 7 | 0 | 14 | 5
COc1ccc(CC2(CO)CCN(S(=O)(=O)c3sccc3C)CC2)cc1 | 9 | -1 | 0 | -2 | -6
COc1cc(C(=O)NCC(=O)N2CCN(S(=O)(=O)c3cc(C)ccc3C)CC2)cc(OC)c1OC | . | -6 | . | 15 | -3
COC(=O)CN(c1ccccc1)S(=O)(=O)c1cc(Br)ccc1OC | 10 | . | 2 | . | .
CS(=O)(=O)N1CCCC(C(=O)NCCc2ccccc2)C1 (stereo not given) | -2 | -16 | 0 | -7 | -5
Cc1cc(Cl)ccc1NC(=O)CSc1nnc(Cc2cccs2)n1Cc1ccco1 | 86* | 15 | 0 | 19 | 40
COc1ccc(OCCCC(=O)Nc2nc(-c3ccccn3)cs2)cc1 | 100* | 3 | 0 | 62* | -2
SMILES | Lmaj promast | HSF1 inhib | Hsp70 activator | T cruzi inh | HSF-1 act
CCOc1ccc(NC(=O)c2ccccc2NS(=O)(=O)c2ccc(F)cc2)c([N+](=O)[O-])c1 | 71* | -2 | 0 | -6 | 9
Cc1ccc2c(c1)c(C1=c3ccccc3=NC1=O)c(O)n2C | . | 125 | . | 13 | 195*
O=C(Nc1ccc(F)cc1)Nc1csc2ccccc12 | . | 41 | . | 32 | 61*
COc1cc(C(=O)N2CCN(C/C=C/c3ccccc3)CC2)cc(OC)c1OC | 3 | 2 | 0 | 2 | -15
CS(=O)(=O)n1nc(-c2ccc(Cl)cc2)nc1SCc1ccccc1 | 1 | 14 | 0 | 9 | -10
CCOC(=O)c1c(-c2ccccc2)n(C)c2ccc(O)cc12 | 22 | -57* | 0 | -5 | -55
CCN(CC(=O)Nc1c(F)cccc1F)C(=O)c1ccc(C#N)cc1 | . | -2 | . | -6 | 22
